# Screens as filed in PubChem BioAssay.
# RAM inhibit: inhibitors of the yeast RAM network, primary screen, dse1pr::URA3 reporter, 5-FOA selection | S. cerevisiae dse1pr::URA3 reporter, 5-FOA growth OD615, 2 d; analog-sensitive cbk1-as2 kinase mutant strain | inhibition, % at 50 µM | 190,000 compounds, 1.8% hits | AID 868, 2007;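 active = inhibition above a set limit, 3 SD over mean compound inhibition, cut at about 8.4% in these data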;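 also: 0% = DMSO-only wells with no growth and 100% = 10 µM 1-NA-PP1 full growth; inhibition rescues growth on 5-FOA so higher OD means more RAM inhibition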
# NCF1 inh: p47phox/p22phox peptide binding inhibitors, primary screen, biochemical, uHTS, NADPH oxidase regulatory subunit; fluorescence polarization, 2 h; inhibition, % at 24.7 µM; 220,000 compounds, 0.53% hits; AID 1274, 2008;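 active = inhibition above about 30%, limit read from the data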;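 also: 0% = p47phox with labelled peptide and 100% = labelled peptide alone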
# Dynein transport: inhibitors of GR-EGFP nuclear translocation, primary screen, dynein cargo transport inhibitor project, imaging, high-content, 3617.4 mouse cells | test concentration mostly 20 µM; stimulated with dexamethasone, 1 µM; active compounds read low | z-score, hits read low | 220,000 compounds, 0.47% hits | AID 1381, 2008;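 active = plate z-score of nuclear minus cytoplasmic receptor signal below a set negative limit, without overly bright fluorescence or cell loss, cut at about -3.5 in these data, passing the limit was not always enough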;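 also: z-score of nuclear minus cytoplasmic ring GR-EGFP intensity difference per well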
#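 Buffer or medium – tet-free medium with charcoal-stripped serum · Signal – automated 10x imaging of fixed Hoechst-stained cells · Also added – dexamethasone agonist, 1.0 µM final, for 30 min · Incubation – induction 48 h, compound 1 h, agonist 30 min · Read-out – GR-EGFP nuclear translocation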
# p-CIP stab down: p/CIP-EGFP fusion destabilizers, primary screen, fluorescence, F442A cells; 16 h; Q05BA5; 290,000 compounds, 0.01% hits; decrease of EGFP signal, % at 10 µM;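 active = EGFP signal decrease of at least 30% at 10 µM or well 3 SD below plate mean, unless failing retest; inactive = the rest, including hits failing retest or dose response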
# Target sequence (Q05BA5 1-1403): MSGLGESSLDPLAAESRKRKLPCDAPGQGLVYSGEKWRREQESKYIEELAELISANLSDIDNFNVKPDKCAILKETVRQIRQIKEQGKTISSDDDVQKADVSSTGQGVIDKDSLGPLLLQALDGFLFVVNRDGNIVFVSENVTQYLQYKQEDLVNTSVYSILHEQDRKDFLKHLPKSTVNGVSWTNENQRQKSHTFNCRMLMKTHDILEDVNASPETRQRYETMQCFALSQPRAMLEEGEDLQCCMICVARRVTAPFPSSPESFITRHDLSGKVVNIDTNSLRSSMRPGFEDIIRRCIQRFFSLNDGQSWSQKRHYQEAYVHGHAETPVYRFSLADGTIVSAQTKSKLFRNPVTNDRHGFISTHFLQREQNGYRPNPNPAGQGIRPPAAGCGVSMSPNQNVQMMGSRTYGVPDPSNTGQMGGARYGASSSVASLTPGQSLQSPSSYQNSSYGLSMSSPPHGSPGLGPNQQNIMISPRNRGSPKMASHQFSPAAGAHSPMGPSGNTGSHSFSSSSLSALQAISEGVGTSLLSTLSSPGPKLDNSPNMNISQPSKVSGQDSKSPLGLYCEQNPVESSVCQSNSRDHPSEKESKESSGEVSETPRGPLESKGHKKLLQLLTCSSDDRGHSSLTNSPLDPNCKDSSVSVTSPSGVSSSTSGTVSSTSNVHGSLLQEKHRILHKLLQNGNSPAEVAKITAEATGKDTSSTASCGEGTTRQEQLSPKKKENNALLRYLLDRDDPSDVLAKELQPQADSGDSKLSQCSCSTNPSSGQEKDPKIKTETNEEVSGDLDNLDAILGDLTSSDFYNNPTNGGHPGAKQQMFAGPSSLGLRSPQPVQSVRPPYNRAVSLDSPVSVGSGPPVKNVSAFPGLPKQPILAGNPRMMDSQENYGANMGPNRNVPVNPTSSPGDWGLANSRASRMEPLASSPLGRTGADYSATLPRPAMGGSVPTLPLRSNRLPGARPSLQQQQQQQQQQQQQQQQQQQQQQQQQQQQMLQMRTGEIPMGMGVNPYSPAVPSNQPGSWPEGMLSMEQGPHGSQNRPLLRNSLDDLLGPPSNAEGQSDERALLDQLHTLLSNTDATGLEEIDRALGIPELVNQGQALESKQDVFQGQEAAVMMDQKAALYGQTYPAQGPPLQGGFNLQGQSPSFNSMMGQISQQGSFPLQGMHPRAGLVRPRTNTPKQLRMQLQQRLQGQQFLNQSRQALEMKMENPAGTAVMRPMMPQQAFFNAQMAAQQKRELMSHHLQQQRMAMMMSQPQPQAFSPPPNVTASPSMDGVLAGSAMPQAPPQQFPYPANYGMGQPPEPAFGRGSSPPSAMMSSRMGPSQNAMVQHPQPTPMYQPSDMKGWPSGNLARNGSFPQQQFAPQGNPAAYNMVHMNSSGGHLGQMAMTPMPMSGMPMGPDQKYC
# Dynein inh conf: dynein cargo transport inhibitors, GR-EGFP translocation, confirmation, imaging, high-content imaging, GR-EGFP cells | shares compounds with Dynein transport | 3617.4 GR-EGFP nuclear translocation imaging, dexamethasone-induced | calls only at 20 µM | 1,000 compounds, 69% hits | AID 463116, 2010;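 active = inhibition of receptor movement into the nucleus at or above a set limit in both runs, with normal cell brightness and cell count; inconclusive = limit reached in only one run, brightness and count normal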;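 also: dexamethasone at 1 µM final in well for 30 min; nuclear minus cytoplasmic GR-EGFP mean intensity difference in channel 2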
# Starred values were filed as active, the others as inactive; i = inactive; ? = inconclusive; nt = no result given; + = active, no number. Most compounds without a hit are left out; they make up all but 1.9% or so of the library.
SMILES,RAM inhibit,NCF1 inh,Dynein transport,p-CIP stab down,Dynein inh conf
O=C1C(Cc2ccc3[nH]ccc3c2)NC(=S)N1c1ccccc1 (stereo not drawn),nt,-17.7,0.0533,-16.3,nt
O=C(/C=C/c1ccncc1)c1ccc2c(c1)OCCO2,2.8,2.8,-5.44*,-9.3,+
CCOc1cc(CNCCO)cc(Br)c1OCc1ccccc1Cl,0.3,-9.3,1.38,-0.9,nt
COc1cc(/C=C/C(=O)c2ccc(C)c([N+](=O)[O-])c2)cc(OC)c1O,1.6,4.5,-3.8*,-1.3,?
COc1ccc(CCC(=O)Nc2nnc(C(F)(F)F)s2)cc1,nt,nt,nt,-9.5,nt
O=S(=O)(c1ccccc1)N1N=C(c2ccccc2)CC1c1ccccc1F (stereo not drawn),nt,nt,nt,-2.6,nt
Cc1ccc(C)c(OCc2nc3ccc(S(=O)(=O)Nc4c(C)n(C)n(-c5ccccc5)c4=O)cc3[nH]2)c1,2.6,2.0,2.34,-7.6,nt
c1cncc(-c2csc(-c3cccnc3)n2)c1,nt,nt,nt,-0.1,nt
CC(=O)c1c(C)[nH]c(C(=O)Nc2nc(-c3ccc(Cl)cc3)cs2)c1C,1.5,-10.6,0.141,-3.3,nt
O=C1N=C2N(CCN3CCCCC3)c3ccccc3N2/C1=C\c1ccc([N+](=O)[O-])o1,0.3,-13.5,-4.02*,5.4,+
COc1ccc(CCNC(=O)CSc2nc3[nH]ncc3c(=O)n2-c2ccc(C)c(Cl)c2)cc1OC,-0.9,2.9,0.489,-4.4,nt
CCN(CC)Cc1c(C(=O)N/N=C/c2cccc(OCc3cccc(Cl)c3)c2)nnn1-c1nonc1N,nt,nt,nt,-11.1,nt
NC(=O)COC(=O)c1ccccc1Nc1ccc(SC(F)F)cc1,-0.6,1.6,0.579,-2.8,nt
N#Cc1c(C(F)(F)F)cc(-c2ccccc2)nc1SCc1nc(N)nc(N2CCOCC2)n1,2.7,-24.0,-3.81,-41.2,+
Cc1nc([N+](=O)[O-])c(Br)n1Cc1ccc(Cl)c(Cl)c1,0.4,-2.0,-4.17*,-2.9,+
O=C1C=C(NC2=CC3OC(c4ccccc4)OCC3OC2=O)CCC1 (stereo not drawn),3.0,-8.9,-4.4*,-6.9,+
CCCC[C@H](CN[C@@H](CNC)[C@H](C)CC)NCCC12CCC(CC1)C2,nt,nt,nt,-3.4,nt
COc1cc2c(cc1OC)CN(CCC(=O)c1ccc(Br)cc1)CC2,0.2,0.6,-4.06*,-4.5,?
CC1=Nc2ccccc2/C1=C/c1nc(-c2ccc(C)s2)oc1O,7.0,11.9,-6.67,-67.2,?
CNc1ccc(/C=C2\CSc3ccccc3C2=O)cc1[N+](=O)[O-],4.7,-19.9,-4.04*,4.3,i
CCc1nnc(NS(=O)(=O)c2ccc(NC(=O)CCC(=O)OC)cc2)s1,nt,nt,nt,-12.1,nt
Cc1ccc(O)c(NC(=O)c2cc(-c3ccccc3Cl)on2)c1,nt,nt,nt,-6.9,nt
COc1ccc(Cc2nc(C(=O)Nc3ccccc3)cs2)cc1,0.9,-4.0,-0.52,1.3,nt
COc1ccc(-c2[nH]ncc2CN2CCC(C(=O)N3CCOCC3)CC2)c(F)c1,2.0,-13.1,-0.545,-22.8,nt
Cc1nnc(NC(=O)c2cccc(S(=O)(=O)N3CCCC3)c2)s1,nt,nt,nt,-9.1,nt
SMILES,RAM inhibit,NCF1 inh,Dynein transport,p-CIP stab down,Dynein inh conf
O=C(CCN1Cc2ccccc2C1)c1ccc2c(c1)OCCO2,-1.4,-21.2,-3.65*,-1.2,?
COc1ccc(-c2nc3ccccc3c(=O)n2CC(C)C)cc1,nt,nt,nt,-0.2,nt
NC(=O)CN1C(=O)C(O)(CC(=O)/C=C\c2ccc3c(c2)OCO3)c2ccccc21 (stereo not drawn),0.5,-2.4,-3.08,2.1,nt
Cn1c(Cl)cnc1C1CC(=O)c2cc(Cl)ccc2O1 (stereo not drawn),0.8,7.4,-5.93*,-13.3,?
CC(C)C[C@H](NC(=O)c1[nH]cnc1C(=O)N[C@@H](Cc1ccccc1)C(=O)OCc1ccccc1)C(=O)OCc1ccccc1,nt,nt,nt,0.2,nt
Cc1ccc(N(CCC(=O)O)S(=O)(=O)c2ccccc2)cc1,0.7,-6.7,1.01,-16.3,nt
COc1ccc(S(=O)(=O)NCC(=O)NCc2cc(=O)n(C)c(=O)n2C)cc1,nt,nt,nt,0.4,nt
COc1ccccc1N(CC(O)Cn1c(C)nc2ccccc21)S(=O)(=O)c1ccccc1 (stereo not drawn),0.1,1.6,0.539,-4.7,nt
CC(=O)OCCCNc1cc(SCc2ccco2)c2nonc2c1[N+](=O)[O-],4.9,-4.2,-5.51*,5.6,+
O=C(N/N=C/c1ccc([N+](=O)[O-])o1)c1cc(-c2ccc(-c3ccccc3)cc2)nc2ccccc12,3.5,-45.6,1.79,-8.0,nt
COC(=O)c1sc2ncccc2c1OCc1c(Cl)cccc1Cl,2.8,0.9,-0.373,-12.3,nt
O=C(N/N=C/c1ccsc1)c1c[nH]c2ccccc12,nt,nt,nt,-8.0,nt
CCN(CC)S(=O)(=O)c1cc(NC(=O)Cn2ncc(Cl)c(Cl)c2=O)ccc1C,nt,-0.4,-4.52*,-3.7,+
CCCCNC(=O)c1nn2c(C(F)(F)F)cc(-c3ccc(OC)cc3)nc2c1Br,nt,nt,nt,-6.9,nt
CC(C)(C)C1CCC(N2CCN(c3ccccc3)CC2)CC1 (stereo not drawn),nt,nt,nt,1.3,nt
CC[n+]1c(/C=C2\Sc3ccccc3N2C)ccc2cccc(C)c21,-0.8,-37.0,-8.47*,-446.8,+
CCCSc1cc(NCCOC(=O)CCC)c([N+](=O)[O-])c2nonc12,5.2,1.3,-4.94*,1.0,+
c1cncc(-c2nc(-c3ccco3)cs2)c1,-0.9,-5.6,-4.54*,-4.3,i
Cc1ccc(S(=O)(=O)N(CC(=O)NC2CCCCCC2)c2ccccc2F)cc1,4.8,1.5,-0.0256,2.5,nt
CCOc1ccc(N(CC(=O)NCCC2=CCCCC2)S(=O)(=O)c2ccccc2)cc1,5.5,11.2,0.318,0.7,nt
Cc1nn(C)cc1CN1CCCC(C(=O)c2ccc(-c3ccccc3)cc2)C1 (stereo not drawn),2.5,-25.6,0.0501,-21.4,nt
Cc1nc(COC(=O)c2cc(O)c3ccccc3c2O)cs1,2.2,49.4*,-3.61*,-29.3,i
CC(C)c1ccccc1NC(=O)COC(=O)CCN1C(=O)/C(=C\C=C\c2ccccc2)SC1=S,2.2,-34.4,-1.29,1.6,nt
Cc1ccc(O)c(NC(=O)c2cc([N+](=O)[O-])ccc2Cl)c1,1.4,-2.3,-3.68*,19.3,+
CC(C)(O)c1[nH]c2cc(C(F)(F)F)ccc2c1C(C)(C)O,nt,nt,nt,-0.4,nt
CN(Cc1ccc(Cl)s1)C(=O)CCl,1.4,-0.6,-5.66*,6.8,+
C=CCN1C(=O)C(Cc2ccccc2)SC1=Nc1ccc(C(=O)O)cc1 (stereo not drawn),1.7,4.8,-1.03,-15.0,nt
Cc1cc(C)n(C(C[N+](=O)[O-])c2ccc(Cl)cc2)n1 (stereo not drawn),-0.6,-0.6,-5.57*,7.3,i
CCCCCC(O)(c1ccccc1)C(CN1CCOCC1)c1ccccc1 (stereo not drawn),nt,nt,nt,-4.1,nt
O=C1NC(=S)N/C1=C/c1ccc2ccccc2c1,nt,nt,nt,-8.1,nt
